The target in series [1] is Hypoxia inducible factors; HIF-1-alpha, HIF-2-alpha (Homo sapiens, UniProt Q16665+Q99814). Kind of series: Inhibition of HIF1 signaling in human U251 cells expressing VEGF by VEGF promoter-driven PLAP reporter gene assay. The class given is cell-based. The following applies: u-251. Put shortly: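 U251/VEGF-PLAP reporter cells seeded at 4.0 × 10⁴ cells/well and incubated overnight before compounds were added. Compounds were dissolved in DMSO and diluted in culture medium, final DMSO ≤0.2% (v/v). Cells grown in DMEM with 10% FBS at 37 °C, 5% CO₂, under 21% O₂ (normoxia) or 2% O₂ (hypoxia).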

The test system of series [2] is Mus musculus. Briefly: Suppression of HIF1alpha protein expression in BALB/cA mouse xenografted with human U251 cells at 6.25 to 12.5 mg/kg, po after 24 hrs by ELISA. Type of series: functional, organism-based. The following applies: U-251. A digest of the protocol: (§1)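 Female BALB/cA nu/nu mice bearing subcutaneous untransfected U251 tumors (~300 mm³) got a single oral dose at 10 mL/kg in DMSO/Tween-80 (35:65) diluted 5-fold with saline. Tumors harvested 24 h later, frozen in liquid nitrogen and fragmented, then lysed in Tris pH 7.5/NaCl/Triton X-100 buffer and centrifuged. HIF-1α measured by ELISA, normalized to BCA total protein, expressed as % of vehicle control. Mean of three animals.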

In series [3] the test system is Mus musculus. Kind of series: Toxicity in BALB/cA mouse xenografted with human U251 cells assessed as reduction in body weight at 12.5 mg/kg, po after 24 hrs. Type of series: organism-based, U-251. Set-up: dose 12.5 mg/kg, route oral; scale not given: the % may be the effect or the level left. Particulars: in vivo. Put shortly: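 Nude female BALB/cA mice bearing subcutaneous U251 tumors received one oral dose (10 mL/kg; DMSO/Tween-80 35:65 diluted 5-fold with saline). Body weight was compared with vehicle controls 24 h after dosing.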

Series [4] concerns U-251. Briefly: Suppression of hypoxia-induced HIF1alpha protein expression in human U251 cells at 0.0001 to 1 uM incubated for 6 hrs in presence of 25 uM proteasome inhibitor MG132 by ELISA method. The class given is functional, cell-based. Put shortly:
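Untransfected U251 cells (4 × 10⁴/well) were incubated with graded compound concentrations for 6 h under 21% O₂, 2% O₂, or 2% O₂ with 25 µM MG132. Lysates were diluted fivefold in PBS/1% BSA and HIF-1α measured by ELISA. Mean of two wells.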

In series [5] the test system is Mus musculus. Kind of series: Suppression of HIF1alpha protein expression in BALB/cA mouse xenografted with human U251 cells at 50 to 100 mg/kg, po after 24 hrs by ELISA. Type of series: functional, organism-based. The following applies: U-251. A digest of the protocol:
as §1

Series [6] has as its system Mus musculus. Briefly: Suppression of HIF1alpha mRNA expression in BALB/cA mouse xenografted with human U251 cells at 50 to 100 mg/kg, po after 24 hrs. Particulars: U-251. Type of series: functional, organism-based.
Series [7] has as its system U-251. Kind of series: Suppression of hypoxia-induced HIF1alpha protein expression in human U251 cells at 0.0001 to 1 uM incubated for 6 hrs by ELISA method. Type of series: functional, cell-based. A digest of the protocol: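 Untransfected U251 cells at 4 × 10⁴ cells/well were exposed to compound for 6 h under hypoxia (2% O₂), with normoxia (21% O₂) as comparison. Cells were lysed in Tris/NaCl/Triton buffer, lysate diluted fivefold in PBS with 1% BSA, and HIF-1α quantified by ELISA. Mean of two wells.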

Series [8] concerns U-251. Briefly: Suppression of deferoxamine-induced HIF1alpha protein expression in human U251 cells at 0.0001 to 1 uM incubated for 6 hrs by ELISA method. Type of series: functional, cell-based. A digest of the protocol:
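Untransfected U251 cells at 4 × 10⁴ cells/well were treated for 6 h with a range of compound concentrations. Conditions were 21% O₂, 2% O₂, or 21% O₂ plus 100 µM deferoxamine. Cells were lysed, lysate diluted fivefold in PBS/1% BSA, and HIF-1α measured by total HIF-1α ELISA. Mean of two wells.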

The subject of series [9] is U-251. Kind of series: Suppression of HIF1alpha mRNA expression in human U251 cells. Type of series: functional, cell-based.
Series [10] relates to U-251. Briefly: Antitumor activity against human U251 cells xenografted in BALB/cA mouse assessed as delay in tumor growth at 12.5 to 100 mg/kg, po dosed daily for 11 days. The class given is functional, organism-based. Put shortly: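 Untransfected U251 cells injected subcutaneously into flank or hind leg of female BALB/cA nu/nu mice and grown to about 300 mm³. Mice stratified into groups of 5 with similar mean tumor volume. Dosed orally at 10 mL/kg once daily for 11 days. Vehicle was DMSO/Tween-80 (35:65) diluted 5-fold with saline just before dosing. Tumor volume (length × diameter²/2) measured twice weekly and expressed relative to pretreatment size.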

Series [11] concerns Mus musculus. Kind of series: Toxicity in BALB/cA mouse xenografted with human U251 cells assessed as reduction in body weight at 12.5 to 100 mg/kg, po dosed daily for 11 days. The class given is organism-based, U-251. Particulars: in vivo, 264 h. Set-up: dose 12.5-100 mg/kg, route oral. A digest of the protocol:
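Female BALB/cA nu/nu mice carried subcutaneous untransfected U251 tumors of about 300 mm³, 5 per group. Given oral doses at 10 mL/kg once daily for 11 days in DMSO/Tween-80 (35:65) diluted 5-fold in saline. Body weight was followed alongside tumor volume.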

Series [12] concerns Mus musculus. Kind of series: Suppression of HIF1alpha protein expression in BALB/cA mouse xenografted with human U251 cells at 12.5 mg/kg, po after 3 hrs by ELISA. Type of series: functional, organism-based. On the set-up: dose 12.5 mg/kg. The following applies: U-251. Put shortly:
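Single oral dose given to female nude BALB/cA mice with subcutaneous U251 xenografts. Tumors collected at 3, 12, 16 and 24 h after dosing. HIF-1α in total tumor extracts measured by ELISA and normalized to total protein. Mean ± SD reported.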

For series [13], the system named is Mus musculus. Briefly: Toxicity in BALB/cA mouse xenografted with human U251 cells assessed as mouse survival at 50 mg/kg/day, po. Type of series: organism-based, U-251. On the set-up: route oral. The following applies: in vivo. A digest of the protocol:
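Survival model: untransfected U251 cells implanted intracranially in athymic mice. Oral dosing once daily for about 50 days. Dose formulated in DMSO/Tween-80 (35:65) and diluted 5-fold with saline immediately before administration.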

The source made the active and inactive calls. The rule behind the calls is not given here.

Compound `O=C(Nc1ccc(C(F)(F)F)cc1)c1ccc(CN2CCOCC2)cc1` returned a concentration for half-maximal inhibition (IC50) in series [1] of 280 nM.
`O=C(Nc1ccc(C#CC2(O)CCCCC2)cc1)c1ccc(CN2CCN(Cc3cccnc3)CC2)cc1` displayed an IC50 in series [1] of over 200 nM.
In series [1], `O=C(Nc1ccc(C(F)(F)F)cc1)c1ccc(CN2CCOCC2)cn1` returned an IC50 of 230 nM.
Same read-out and setting: to `O=C(Nc1ccc(C(F)(F)F)cc1)c1ccc(CN2CCN(Cc3ccccc3)CC2)cc1` belongs 13 nM.
Still for that read-out and setting: for `O=C(Nc1ccc(C(F)(F)F)cc1)c1cccc(CN2CCOCC2)c1` the value was over 10000 nM.
The same measure, in the same setting: to `O=C(Nc1ccc(C(F)(F)F)cc1)c1ccc(CN2CCOCC2)nc1` belongs 4500 nM.
In the case of `O=C(Nc1ccc(C(F)(F)F)cc1)c1ccc(CC2CCN(Cc3ccncc3)CC2)cc1`, in series [1], the IC50 is 110 nM.
Compound `COCCOCc1ccc(CN2CCN(Cc3ccc(C(=O)Nc4ccc(C#CC56CC7CC(CC(C7)C5)C6)cc4)cc3)[C@@H](C)C2)cn1` displayed an IC50 in series [1] of 0.47 nM. The inhibition entry in the series on Mus musculus [2] is “Active”. The Activity in the series on Mus musculus [3] is 92%.
`O=C(Nc1ccc(C#Cc2ccccc2)cc1)c1ccc(CN2CCN(Cc3cccnc3)CC2)cc1`: the inhibition result with U-251 [4], with Mus musculus [6], with U-251 [8] and with U-251 [9] was “inactive” throughout. Besides, the IC50 in series [1] came out at 7.9 nM. Also, the inhibition result with Mus musculus [5] and in the series with U-251 [7] was “Active” each time.
The compound `O=C(Nc1ccc(C(F)(F)F)cc1)c1ccccc1CN1CCOCC1` registered an IC50 in series [1] of over 10000 nM.
Compound `Nc1ncccc1C(=O)N1CCN(Cc2ccc(C(=O)Nc3ccc(C#Cc4ccccc4)cc3)cc2)CC1` gave an IC50 in series [1] of 21 nM. Further, the inhibition entry in the series with Mus musculus [5] and in the series with Mus musculus [12] was “Active” in each case. Further, in the series on Mus musculus [6], the inhibition entry is “inactive”. Further, the TGI entry in the series on U-251 [10] is “Active”. Besides, in the series on Mus musculus [11], the Activity result is listed as “Non-toxic”. The Survival with Mus musculus [13] came out at 50 days.
With `C[C@H]1CN(Cc2cccnc2)CCN1Cc1ccc(C(=O)Nc2ccc(C#CC34CC5CC(CC(C5)C3)C4)cc2)cc1`, the half-inhibitory concentration (IC50) in series [1] was found to be 2.6 nM.
Same read-out and setting: for `O=C(Nc1ccc(C#CC2CCCCC2)cc1)c1ccc(CN2CCN(Cc3cccnc3)CC2)cc1` the value was 3.1 nM; for `COc1ccc(NC(=O)c2ccc(CN3CCOCC3)cc2)cc1`, 13900 nM.
Regarding `COCc1ccc(CN2CCN(Cc3ccc(C(=O)Nc4ccc(C#CC56CC7CC(CC(C7)C5)C6)cc4)cc3)[C@@H](C)C2)cn1`, the IC50 in series [1] worked out at 1.1 nM.
Same read-out and setting: for `O=C(Nc1ccc(C(F)(F)F)cn1)c1ccc(CN2CCOCC2)cc1` the value was 4000 nM; for `O=C(Nc1ccc(C#CC23CC4CC(CC(C4)C2)C3)cc1)c1ccc(CN2CCN(Cc3cccnc3)CC2)cc1`, 0.97 nM; for `C[C@@H]1CN(Cc2cccnc2)CCN1Cc1ccc(C(=O)Nc2ccc(C(F)(F)F)cc2)cc1`, 13 nM.
For the compound `FC(F)(F)c1ccc(/C=C/c2ccc(CN3CCOCC3)cc2)cc1`, the IC50 in [1] is 880 nM.
On to `O=C(Nc1ccc(C(F)(F)F)cc1)c1ccc(CN2CCN(Cc3ccncc3)CC2)cc1`, for which the IC50 in series [1] turned out to be 7.9 nM.
As to `CN(CCN(C)Cc1cccnc1)Cc1ccc(C(=O)Nc2ccc(C(F)(F)F)cc2)cc1`, the IC50 in [1] was determined as 120 nM.
The same measure, in the same setting: for `O=C(Nc1ccc(I)cc1)c1ccc(CN2CCOCC2)cc1` the value was 560 nM; for `Nc1ncccc1C(=O)N1CCN(Cc2ccc(C(=O)Nc3ccc(C#CC45CC6CC(CC(C6)C4)C5)cc3)cc2)CC1`, 5.8 nM.
On the same count and under the same terms, to `O=C(Nc1cccc(I)c1)c1ccc(CN2CCOCC2)cc1` belongs 2200 nM; to `O=C(Nc1ccc(CN2CCOCC2)cc1)c1ccc(I)cc1`, 2500 nM; to `O=C(Nc1ccc(C#Cc2cccnc2)cc1)c1ccc(CN2CCN(Cc3cccnc3)CC2)cc1`, 34 nM.
On the same count and under the same terms, for `CN(C(=O)c1ccc(CN2CCOCC2)cc1)c1ccc(I)cc1.Cl` the value was 2200 nM.
Regarding `C[C@H]1CN(Cc2cccnc2)CCN1Cc1ccc(C(=O)Nc2ccc(C(F)(F)F)cc2)cc1`, the 50% inhibitory concentration (IC50) in series [1] stood at 3.3 nM.
As to `O=C(Nc1ccc(C(F)(F)F)cc1)c1ccc(CN2CCN(Cc3cccnc3)CC2)cc1`, the IC50 in [1] is 14 nM.
Same read-out and setting: to `C[C@H]1CN(Cc2ccc(C(=O)Nc3ccc(C(F)(F)F)cc3)cc2)CCN1Cc1cccnc1` belongs 35 nM; to `O=C(Nc1ccccc1)c1ccc(CN2CCOCC2)cc1`, 5400 nM.
Same read-out and setting: to `O=C(Nc1ccccc1I)c1ccc(CN2CCOCC2)cc1` belongs over 20000 nM.
The same measure, in the same setting: for `C[C@@H]1CN(Cc2ccc(C(=O)Nc3ccc(C(F)(F)F)cc3)cc2)CCN1Cc1cccnc1` the value was 30 nM; for `O=C(Nc1ccc(C(F)(F)F)cc1)c1ccc(CN2CCOCC2)s1`, 1600 nM.
As for `Ic1ccc(NCc2ccc(CN3CCOCC3)cc2)cc1`, the IC50 in series [1] came to 2500 nM.

The values are drawn from ChEMBL document CHEMBL3351307, “Synthesis and structure-activity relationships of novel, potent, orally active hypoxia-inducible factor-1 inhibitors” (Bioorg Med Chem, 2014).
